Series [1] concerns the target T1, ATP-dependent translocase ABCB1 (Homo sapiens, UniProt P08183). In words: Inhibition of human Pgp in anthracycline-resistant K562 cells assessed as drug level causing maximal increase in nuclear concentration of pirarubicin relative to control. In kind it is cell-based. In a few lines:
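Anthracycline-resistant erythroleukemia K562 cells were incubated with pirarubicin, and its uptake was followed by continuous spectrofluorometry (λex 480 nm, λem 590 nm). R is the fractional increase in nuclear pirarubicin with inhibitor: 0 without inhibitor, 1 when it equals sensitive cells. Rmax is the maximal achievable increase. [I]0.5 is the inhibitor concentration giving R = 0.5.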

In series [2] the target is T1, ATP-dependent translocase ABCB1. In words: Inhibition of human Pgp in anthracycline-resistant K562 cells assessed as drug level causing half maximal increase in nuclear concentration of pirarubicin. In kind it is cell-based. To be noted: read-out: Activity.

This passage reports Activity and IC50 results from ChEMBL document CHEMBL1140608 (J Med Chem, 2007).

T1 sequence (P08183 whole entry): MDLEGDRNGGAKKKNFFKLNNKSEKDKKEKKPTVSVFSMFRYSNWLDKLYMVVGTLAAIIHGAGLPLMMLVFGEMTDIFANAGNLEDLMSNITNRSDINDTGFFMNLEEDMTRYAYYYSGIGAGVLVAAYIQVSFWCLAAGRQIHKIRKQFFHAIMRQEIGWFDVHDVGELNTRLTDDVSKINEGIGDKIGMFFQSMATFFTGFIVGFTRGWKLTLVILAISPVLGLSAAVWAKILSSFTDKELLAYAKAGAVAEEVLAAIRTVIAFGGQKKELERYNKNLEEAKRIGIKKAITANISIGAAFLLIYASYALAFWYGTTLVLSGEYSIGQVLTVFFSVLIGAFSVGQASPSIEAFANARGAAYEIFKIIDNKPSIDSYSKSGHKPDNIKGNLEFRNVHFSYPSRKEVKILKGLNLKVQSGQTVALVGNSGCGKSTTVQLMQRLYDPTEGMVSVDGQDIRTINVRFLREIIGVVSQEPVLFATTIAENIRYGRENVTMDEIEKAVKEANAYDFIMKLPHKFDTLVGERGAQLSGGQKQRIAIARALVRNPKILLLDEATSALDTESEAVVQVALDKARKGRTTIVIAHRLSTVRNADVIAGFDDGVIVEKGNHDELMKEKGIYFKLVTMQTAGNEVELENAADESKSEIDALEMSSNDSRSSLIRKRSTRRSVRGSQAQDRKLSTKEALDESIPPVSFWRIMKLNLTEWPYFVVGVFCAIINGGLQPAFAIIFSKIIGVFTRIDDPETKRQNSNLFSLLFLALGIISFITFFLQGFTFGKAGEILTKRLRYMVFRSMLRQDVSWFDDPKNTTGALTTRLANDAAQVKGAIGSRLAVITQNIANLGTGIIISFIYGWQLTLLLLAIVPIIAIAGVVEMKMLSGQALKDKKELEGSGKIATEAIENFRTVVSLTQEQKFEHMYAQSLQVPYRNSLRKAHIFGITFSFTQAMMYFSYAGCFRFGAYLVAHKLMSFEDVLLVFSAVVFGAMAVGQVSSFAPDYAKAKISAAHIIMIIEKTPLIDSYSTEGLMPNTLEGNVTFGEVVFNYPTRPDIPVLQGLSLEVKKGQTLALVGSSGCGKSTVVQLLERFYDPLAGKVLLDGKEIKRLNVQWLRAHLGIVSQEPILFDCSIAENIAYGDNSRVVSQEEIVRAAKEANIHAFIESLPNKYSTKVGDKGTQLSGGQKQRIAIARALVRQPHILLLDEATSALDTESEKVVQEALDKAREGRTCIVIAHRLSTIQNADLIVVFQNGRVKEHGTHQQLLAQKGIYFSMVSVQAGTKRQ

On to `COc1cc(C(=O)OC2CCC(N(C)C3CCC(OC(=O)c4c5ccccc5cc5ccccc45)CC3)CC2)cc(OC)c1OC` (mixture of isomers; cis), for which the Activity in series [1] stood at 0.95. Further, the IC50 in series [2] stood at 300 nM.
As for `COc1cc(/C=C/C(=O)OC2CCC(N(C)C3CCC(OC(=O)c4cc(OC)c(OC)c(OC)c4)CC3)CC2)cc(OC)c1OC` (mixture of isomers; cis), the Activity in series [1] is reported as 0.85. The IC50 in series [2] was 90 nM.
On the same counts, the results for `COc1cc(/C=C/C(=O)OC2CCC(N(C)C3CCC(OC(=O)c4cc(OC)c(OC)c(OC)c4)CC3)CC2)cc(OC)c1OC` (mixture of isomers; trans) are 0.98 and 10 nM.
With `COc1cc(/C=C/C(=O)OC2CCC(N(C)C3CCC(OC(=O)c4cc(OC)c(OC)c(OC)c4)CC3)CC2)cc(OC)c1OC` (stereo in doubt), in series [1], the Activity was determined as 0.81. Besides, the IC50 in series [2] came out at 320 nM.
Consider `COc1cc(/C=C/C(=O)OC2CCC(N(C)C3CCC(OC(=O)c4cc(OC)c(OC)c(OC)c4)CC3)CC2)cc(OC)c1OC` (cis isomer), for which, in series [1], the Activity was 0.8. Also, the IC50 in series [2] is 30 nM.
Take `COc1cc(/C=C/C(=O)OCCCN(C)CCCOC(=O)c2cc(OC)c(OC)c(OC)c2)cc(OC)c1OC`: the Activity in series [1] stood at 0.9. Besides, the IC50 in series [2] is 600 nM.
The matching figures for `COc1cc(C(=O)OCCCN(C)CCCOC(=O)c2c3ccccc3cc3ccccc23)cc(OC)c1OC`: 0.71 and 280 nM.
As to `COc1cc(C(=O)OC2CCC(N(C)C3CCC(OC(=O)c4c5ccccc5cc5ccccc45)CC3)CC2)cc(OC)c1OC` (mixture of isomers; trans), the Activity in series [1] came to 0.78. For the same compound, the IC50 in series [2] came out at 160 nM.
On the same counts, the results for `COc1cc(C(=O)OC2CCC(N(C)C3CCC(OC(=O)c4c5ccccc5cc5ccccc45)CC3)CC2)cc(OC)c1OC` (stereo in doubt) are 0.79 and 180 nM.
Take `COc1cc(C(=O)OC2CCC(N(C)C3CCC(OC(=O)c4c5ccccc5cc5ccccc45)CC3)CC2)cc(OC)c1OC` (trans isomer): the Activity in series [1] stood at 0.88. Further, the IC50 in series [2] was determined as 300 nM.
